What was measured:
[1] = test system: NHDF; assay: (§1) Growth inhibition of human NHDF after 72 hrs by CellTiter-Glo luminescent cell viability assay; assay type: cell-based; conditions: nhdf, 72 h
[2] = test system: Hs-578T; assay: Growth inhibition of human Hs 578T cells incubated for 48 hrs by sulforhodamine B assay; assay type: functional
Summary of the method: (§2)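 NCI-60 five-dose screen at 0.01, 0.1, 1, 10 and 100 µM, 48 h incubation, sulforhodamine B end point. GI50 (50% decrease in net growth), TGI (total growth inhibition) and LC50 (net 50% loss of initial cells) taken from log concentration versus % growth inhibition curves.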

[3] = test system: HCT-15; assay: Growth inhibition of human HCT15 cells incubated for 48 hrs by sulforhodamine B assay; assay type: functional; conditions: HCT-15, 48 h; for CC50: read-out: LC50 (the source's name); summary of the method: as §2
[4] = test system: MOLT-4; assay: Growth inhibition of human MOLT4 cells incubated for 48 hrs by sulforhodamine B assay; assay type: functional; conditions: MOLT-4, 48 h; for CC50: read-out: LC50 (the source's name); summary of the method: as §2
[5] = test system: Malme-3M; assay: Growth inhibition of human MALME-3M cells incubated for 48 hrs by sulforhodamine B assay; assay type: functional; summary of the method: as §2
[6] = as §1; assay type: cell-based; conditions: NHDF cells

Structure (SMILES)	growth inhibition (GI) [1]	GI50 [2] [µM]	LC50 [2] [µM]	TGI [2] [µM]	GI50 [3] [nM]	TGI [3] [µM]	CC50 [3] [µM]	GI50 [4] [nM]	TGI [4] [µM]	CC50 [4] [µM]	GI50 [5] [nM]	TGI [5] [µM]	GI50 at 72 h [6] [nM]	LC50 [1] [µM]	CC50 ([5]; read-out: LC50 (the source's name)) [µM]
C=C1CC[C@@H]2[C@](C)(COC(C)=O)[C@H](OC(C)=O)CC[C@@]2(C)[C@H]1CC(Nc1ccc(S(=O)(=O)Nc2ncccn2)cc1)C1=CCOC1=O (stereo partly drawn)	Non-Toxic	3.54	> 100	24.4	1210	3.32	9.15	2270	8.37	> 100	–	–	–	–	–
C=C1CC[C@@H]2[C@](C)(COC(C)=O)[C@H](OC(C)=O)CC[C@@]2(C)[C@H]1CC(Nc1ccc(S(=O)(=O)Nc2nccc(C)n2)cc1)C1=CCOC1=O (stereo partly drawn)	–	6.65	> 100	43	1790	4.24	10.2	3220	17.9	> 100	–	–	–	–	–
C=C1CC[C@@H]2[C@](C)(COC(C)=O)[C@H](OC(C)=O)CC[C@@]2(C)[C@H]1CC(Nc1ccc(S(=O)(=O)Nc2cc(C)on2)cc1)C1=CCOC1=O (stereo partly drawn)	–	3.92	> 100	26.7	1500	3.83	9.74	2120	6.39	> 100	1890	4	–	–	–
C=C1CC[C@@H]2[C@](C)(COC(C)=O)[C@H](OC(C)=O)CC[C@@]2(C)[C@H]1CC(Nc1ccc(S(=O)(=O)Nc2ccc(Cl)nn2)cc1)C1=CCOC1=O (stereo partly drawn)	–	6.17	> 100	> 100	880	2.3	5.51	1960	> 100	> 100	1720	3.9	1540	3.496358	8.84
C=C1CC[C@@H]2[C@](C)(COC(C)=O)[C@H](OC(C)=O)CC[C@@]2(C)[C@H]1CC(Nc1ccc(S(=O)(=O)Nc2nccs2)cc1)C1=CCOC1=O (stereo partly drawn)	–	10.8	> 100	60.4	1730	4.12	9.84	3680	73.2	> 100	–	–	–	–	–

Reference: ChEMBL document CHEMBL4033712, “Synthesis and biological evaluation of new C-12(α/β)-(N-) sulfamoyl-phenylamino-14-deoxy-andrographolide derivatives as potent anti-cancer agents” (Bioorg Med Chem Lett, 2017)
